ChEMBL document CHEMBL1821590, “Novel dihydropyrimidines and its pyrazole derivatives: synthesis and pharmacological screening” (Eur J Med Chem, 2011)
≈ marks a conversion by molar mass, not a printed value.

test system: Metaphire posthuma; experiment: Anthelmintic activity against Pheretima posthuma assessed as time taken for parasite death at 0.1% w/v; format: functional; conditions: not given
How it was run: (§1)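 Earthworms (Pheretima posthuma, spelled Perituma posthuma in text) exposed to test compounds at 0.1, 0.2 and 0.5% w/v. Albendazole served as standard, with an untreated control. Paralysis was recorded as the time until worms became motionless, then time to death was recorded, in minutes. Each value is the mean of three determinations with S.D.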

**Q.** For CCOC(=O)c1cnn(-c2nc(-c3ccccc3O)c(C#N)c(=O)n2C)c1N, which Time is on record?
**A.** 55.2 min

test system: Staphylococcus aureus; experiment: Antimicrobial activity against Staphylococcus aureus at 25 ug/ml by agar plate diffusion technique; format: functional; conditions: read-out: IZ
How it was run: (§2)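 Agar plate diffusion against E. coli, P. aeruginosa, S. aureus and B. subtilis, with compounds at 25, 50 and 100 µg/mL. Streptomycin as standard.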

**Q.** Which zone of inhibition at 25 µg/mL does the source give for CCOC(=O)c1cnn(-c2nc(-c3ccccc3O)c(C#N)c(=O)n2C)c1N here?
**A.** 12.3 mm

test system: Pseudomonas aeruginosa; experiment: Antimicrobial activity against Pseudomonas aeruginosa at 100 ug/ml by agar plate diffusion technique; format: functional; conditions: read-out: IZ; how it was run: as §2

**Q.** For CCOC(=O)c1cnn(-c2nc(-c3ccccc3O)c(C#N)c(=O)n2C)c1N, which zone of inhibition at 100 µg/mL is on record?
**A.** 21.1 mm

test system: Escherichia coli; experiment: Antimicrobial activity against Escherichia coli at 100 ug/ml by agar plate diffusion technique; format: functional; conditions: read-out: IZ; how it was run: as §2

**Q.** With CCOC(=O)c1cnn(-c2nc(-c3ccccc3O)c(C#N)c(=O)n2C)c1N as the molecule, how does the zone of inhibition at 100 µg/mL read?
**A.** 24.4 mm

test system: Aspergillus niger; experiment: Antimicrobial activity against Aspergillus niger at 25 ug/ml by paper disc method; format: functional; conditions: read-out: IZ
How it was run: (§3)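 Paper disc method against A. niger and C. albicans, with compounds at 25, 50 and 100 µg/mL. Amphotericin-B as standard.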

**Q.** With CCOC(=O)c1cnn(-c2nc(-c3ccccc3O)c(C#N)c(=O)n2C)c1N as the molecule, how does the zone of inhibition at 25 µg/mL read?
**A.** 9.21 mm

test system: Bacillus subtilis; experiment: Antimicrobial activity against Bacillus subtilis at 25 ug/ml by agar plate diffusion technique; format: functional; conditions: read-out: IZ; how it was run: as §2

**Q.** With CCOC(=O)c1cnn(-c2nc(-c3ccccc3O)c(C#N)c(=O)n2C)c1N as the molecule, how does the zone of inhibition at 25 µg/mL read?
**A.** 13.9 mm

test system: Pseudomonas aeruginosa; experiment: Antimicrobial activity against Pseudomonas aeruginosa at 50 ug/ml by agar plate diffusion technique; format: functional; conditions: read-out: IZ; how it was run: as §2

**Q.** With CCOC(=O)c1cnn(-c2nc(-c3ccccc3O)c(C#N)c(=O)n2C)c1N as the molecule, how does the zone of inhibition at 50 µg/mL read?
**A.** 15 mm

test system: Metaphire posthuma; experiment: Anthelmintic activity against Pheretima posthuma assessed as time taken for parasite death at 0.5% w/v; format: functional; conditions: not given; how it was run: as §1

**Q.** With CCOC(=O)c1cnn(-c2nc(-c3ccccc3O)c(C#N)c(=O)n2C)c1N as the molecule, how does the Time read?
**A.** 47.23 min

test system: not listed separately; experiment: Antioxidant activity assessed as inhibition of lipid peroxidation using egg lecithin liposomes incubated for 1 hr; format: functional; conditions: not given
How it was run: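 Egg lecithin (3 mg/mL, phosphate buffer pH 7.4) sonicated 10 min to form liposomes. Sample or ascorbic acid (12.5–100 µg/mL) added. Peroxidation induced with FeCl3 and L-ascorbic acid, 1 h at 37 °C. Stopped with HCl/TCA/TBA/BHA, boiled 15 min, centrifuged, supernatant read at 532 nm. Triplicate. % inhibition vs control. IC50 derived.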

**Q.** For CCOC(=O)c1cnn(-c2nc(-c3ccccc3O)c(C#N)c(=O)n2C)c1N, which IC50 is on record?
**A.** 57 µg/mL (≈ 150 µM)

test system: Staphylococcus aureus; experiment: Antimicrobial activity against Staphylococcus aureus at 100 ug/ml by agar plate diffusion technique; format: functional; conditions: read-out: IZ; how it was run: as §2

**Q.** For CCOC(=O)c1cnn(-c2nc(-c3ccccc3O)c(C#N)c(=O)n2C)c1N, which zone of inhibition at 100 µg/mL is on record?
**A.** 22.8 mm

test system: Metaphire posthuma; experiment: Anthelmintic activity against Pheretima posthuma assessed as time taken for complete parasite paralysis at 0.5% w/v; format: functional; conditions: not given
How it was run: (§4)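 Earthworms (Pheretima posthuma) exposed to test solutions at 0.1, 0.2 and 0.5% w/v; time in minutes to complete paralysis (worms motionless) recorded. Albendazole as standard. Mean of three determinations ± S.D.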

**Q.** For CCOC(=O)c1cnn(-c2nc(-c3ccccc3O)c(C#N)c(=O)n2C)c1N, which Time is on record?
**A.** 38.52 min

test system: Pseudomonas aeruginosa; experiment: Antimicrobial activity against Pseudomonas aeruginosa at 25 ug/ml by agar plate diffusion technique; format: functional; conditions: read-out: IZ; how it was run: as §2

**Q.** Which zone of inhibition at 25 µg/mL does the source give for CCOC(=O)c1cnn(-c2nc(-c3ccccc3O)c(C#N)c(=O)n2C)c1N here?
**A.** 10.2 mm

test system: Staphylococcus aureus; experiment: Antimicrobial activity against Staphylococcus aureus at 50 ug/ml by agar plate diffusion technique; format: functional; conditions: read-out: IZ; how it was run: as §2

**Q.** For CCOC(=O)c1cnn(-c2nc(-c3ccccc3O)c(C#N)c(=O)n2C)c1N, which zone of inhibition at 50 µg/mL is on record?
**A.** 17.4 mm

test system: Aspergillus niger; experiment: Antimicrobial activity against Aspergillus niger at 50 ug/ml by paper disc method; format: functional; conditions: read-out: IZ; how it was run: as §3

**Q.** With CCOC(=O)c1cnn(-c2nc(-c3ccccc3O)c(C#N)c(=O)n2C)c1N as the molecule, how does the zone of inhibition at 50 µg/mL read?
**A.** 12.6 mm

test system: Candida albicans; experiment: Antimicrobial activity against Candida albicans at 50 ug/ml by paper disc method; format: functional; conditions: read-out: IZ; how it was run: as §3

**Q.** Which zone of inhibition at 50 µg/mL does the source give for CCOC(=O)c1cnn(-c2nc(-c3ccccc3O)c(C#N)c(=O)n2C)c1N here?
**A.** 14.5 mm

test system: Metaphire posthuma; experiment: Anthelmintic activity against Pheretima posthuma assessed as time taken for parasite death at 0.2% w/v; format: functional; conditions: not given; how it was run: as §1

**Q.** With CCOC(=O)c1cnn(-c2nc(-c3ccccc3O)c(C#N)c(=O)n2C)c1N as the molecule, how does the Time read?
**A.** 49.54 min

test system: Bacillus subtilis; experiment: Antimicrobial activity against Bacillus subtilis at 100 ug/ml by agar plate diffusion technique; format: functional; conditions: read-out: IZ; how it was run: as §2

**Q.** For CCOC(=O)c1cnn(-c2nc(-c3ccccc3O)c(C#N)c(=O)n2C)c1N, which zone of inhibition at 100 µg/mL is on record?
**A.** 23.1 mm

test system: not listed separately; experiment: Antioxidant activity assessed as nitric oxide radical scavenging activity after 150 mins; format: functional; conditions: not given
How it was run: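 10 mM sodium nitroprusside (4 mL), PBS pH 7.4 (1 mL) and sample or ascorbic acid in DMSO (1 mL, 12.5–100 µg/mL), incubated 150 min at 25 °C. Nitrite detected with sulphanilic acid (5 min) then naphthylethylenediamine (30 min, diffused light). Read at […]. Triplicate. % inhibition = [1 − (Vt/Vc)] × 100. IC50 derived from it.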

**Q.** For CCOC(=O)c1cnn(-c2nc(-c3ccccc3O)c(C#N)c(=O)n2C)c1N, which IC50 is on record?
**A.** 64 µg/mL (≈ 168 µM)

test system: Candida albicans; experiment: Antimicrobial activity against Candida albicans at 25 ug/ml by paper disc method; format: functional; conditions: read-out: IZ; how it was run: as §3

**Q.** Which zone of inhibition at 25 µg/mL does the source give for CCOC(=O)c1cnn(-c2nc(-c3ccccc3O)c(C#N)c(=O)n2C)c1N here?
**A.** 10.6 mm

test system: Aspergillus niger; experiment: Antimicrobial activity against Aspergillus niger at 100 ug/ml by paper disc method; format: functional; conditions: read-out: IZ; how it was run: as §3

**Q.** Which zone of inhibition at 100 µg/mL does the source give for CCOC(=O)c1cnn(-c2nc(-c3ccccc3O)c(C#N)c(=O)n2C)c1N here?
**A.** 18.1 mm

test system: Metaphire posthuma; experiment: Anthelmintic activity against Pheretima posthuma assessed as time taken for complete parasite paralysis at 0.2% w/v; format: functional; conditions: not given; how it was run: as §4

**Q.** With CCOC(=O)c1cnn(-c2nc(-c3ccccc3O)c(C#N)c(=O)n2C)c1N as the molecule, how does the Time read?
**A.** 40.03 min

test system: Metaphire posthuma; experiment: Anthelmintic activity against Pheretima posthuma assessed as time taken for complete parasite paralysis at 0.1% w/v; format: functional; conditions: not given; how it was run: as §4

**Q.** With CCOC(=O)c1cnn(-c2nc(-c3ccccc3O)c(C#N)c(=O)n2C)c1N as the molecule, how does the Time read?
**A.** 43.09 min

test system: not listed separately; experiment: Antioxidant activity assessed as potassium ferricyanide ion reducing power after 20 mins; format: functional; conditions: not given
How it was run: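 Oyaizu method. Samples or ascorbic acid in DMF (12.5–100 µg/mL) mixed with 0.2 M phosphate buffer pH 6.6 and 1% potassium ferricyanide, 20 min at 50 °C. 10% TCA added, centrifuged. Supernatant mixed with water and 0.1% FeCl3, read at 700 nm. % = [(Vt/Vc) − 1] × 100. IC50 derived.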

**Q.** For CCOC(=O)c1cnn(-c2nc(-c3ccccc3O)c(C#N)c(=O)n2C)c1N, which IC50 is on record?
**A.** 48 µg/mL (≈ 126 µM)

test system: Candida albicans; experiment: Antimicrobial activity against Candida albicans at 100 ug/ml by paper disc method; format: functional; conditions: read-out: IZ; how it was run: as §3

**Q.** With CCOC(=O)c1cnn(-c2nc(-c3ccccc3O)c(C#N)c(=O)n2C)c1N as the molecule, how does the zone of inhibition at 100 µg/mL read?
**A.** 15.5 mm

test system: Escherichia coli; experiment: Antimicrobial activity against Escherichia coli at 50 ug/ml by agar plate diffusion technique; format: functional; conditions: read-out: IZ; how it was run: as §2

**Q.** Which zone of inhibition at 50 µg/mL does the source give for CCOC(=O)c1cnn(-c2nc(-c3ccccc3O)c(C#N)c(=O)n2C)c1N here?
**A.** 17.3 mm

test system: Escherichia coli; experiment: Antimicrobial activity against Escherichia coli at 25 ug/ml by agar plate diffusion technique; format: functional; conditions: read-out: IZ; how it was run: as §2

**Q.** For CCOC(=O)c1cnn(-c2nc(-c3ccccc3O)c(C#N)c(=O)n2C)c1N, which zone of inhibition at 25 µg/mL is on record?
**A.** 13.5 mm

test system: Bacillus subtilis; experiment: Antimicrobial activity against Bacillus subtilis at 50 ug/ml by agar plate diffusion technique; format: functional; conditions: read-out: IZ; how it was run: as §2

**Q.** With CCOC(=O)c1cnn(-c2nc(-c3ccccc3O)c(C#N)c(=O)n2C)c1N as the molecule, how does the zone of inhibition at 50 µg/mL read?
**A.** 14.2 mm

test system: not listed separately; experiment: Antiinflammatory activity assessed as inhibition of albumin denaturation at 100 ug/ml by UV-visible spectrophotometry; format: functional; conditions: not given
How it was run: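 Compounds dissolved in minimal DMF, diluted in PBS pH 7.4 (final DMF <2.5%). 1 mL test solution (100 µg/mL) plus 1 mL 1% albumin in PBS, 15 min at 27 ± 1 °C, then heated 10 min at 60 ± 1 °C. After cooling, turbidity read at 660 nm. % inhibition = [(Vt/Vc) − 1] × 100 against a no-drug control. Triplicate, averaged. Diclofenac standard.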

**Q.** With CCOC(=O)c1cnn(-c2nc(-c3ccccc3O)c(C#N)c(=O)n2C)c1N as the molecule, how does the inhibition read?
**A.** 54.4%

test system: not listed separately; experiment: Antioxidant activity assessed as hydrogen peroxide scavenging activity after 10 mins; format: functional; conditions: not given
How it was run: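 H2O2 (20 mM) in PBS pH 7.4. 1 mL of sample or ascorbic acid in methanol (12.5–100 µg/mL) added to 2 mL H2O2 solution. A230 read after 10 min. % inhibition = [1 − (Vt/Vc)] × 100. Triplicate, averaged. IC50 derived from % inhibition across concentrations.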

**Q.** Which IC50 does the source give for CCOC(=O)c1cnn(-c2nc(-c3ccccc3O)c(C#N)c(=O)n2C)c1N here?
**A.** 58 µg/mL (≈ 152 µM)
